System: MS2 coat protein
Test: apparent Kd, MS2 coat protein; higher = weaker binding; RNA-MaP array; FMN 200 µM where present
In short: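 On Illumina sequencing-chip clusters, designs were transcribed by stalled E. coli RNA polymerase and titrated with SNAP-549-labelled MS2 coat protein (0.7 or 1.5 nM, doubling to 3 µM), without and then with constant ligand, in 100 mM Tris-HCl pH 7.5, 80 mM KCl, 4 mM MgCl2, BSA, DTT, yeast tRNA and Tween-20. Apparent Kd is the median of filtered per-cluster curve fits to green signal normalised to red-channel RNA signal and control-cluster median Fmax.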

[1] = designed as: OFF switch for flavin mononucleotide, no ligand
[2] = ligand present: flavin mononucleotide, designed as: OFF switch for flavin mononucleotide
[3] = designed as: ON switch for flavin mononucleotide, no ligand
[4] = ligand present: flavin mononucleotide, designed as: ON switch for flavin mononucleotide

Sequence | apparent Kd [1] [nM] | apparent Kd [2] [nM] | apparent Kd [3] [nM] | apparent Kd [4] [nM]
GGCAAUAACGAGGAUAUCGUAUCGGAAACGAUACGAGAAGGUGUAACAUGAGGAUCACCCAUGUUCCUUAAGCC | 24.9 | 26.6 |  | 
GGUCCAACAUGAGGAUAUAGCACCUUAUUGGUGCUAGAAGGCGUGUCGGUAGACAUGAGGAUCACCCAUGUAUUACAAUGGACC |  |  | 140 | 27
GGGCGGAAUACAUGAGGAUCACCCAUGUCAGAAAGGGUAAUCAGAAGGUACUAUUAGAGAAAGAGUAAGGAUAUGAAUCCGCCC |  |  | 906 | 158
GCACUGGAUGUAGGAUAUCAGGACGAUAAGUCCUGAGAAGGACAUGAGGAUCACCCAUGUAACUCAAACCAGUGCUAUAAUAUA | 16.2 | 27.2 |  | 
AUCGUAACUUCGUGUCCACAUGAGGAUCACCCAUGUGCUACAAGAAGGGCCCGGGUCGGGUUAGGGCAGGAUAUUGUGUGCACA | 9.15 | 19.1 |  | 
AAUUAUUUUUGAGGAUAUCGUGGUGAAACACCACGAGAAGGCGAGAUAAACAUGAGGAUCACCCAUGUGAGCCUGAUGCUUAUG | 21.2 | 44.4 |  | 
UUAUAUAGAGUGAGGAUAUGCUGGUCCUUGGAUCAGCAGAAGGCACAUGAGGAUCACCCAUGUAAUAUAUUAUU | 22 | 38.2 |  | 
CAUGUCCUCACAGGAUAUGCACCACUUUGUGGUGCAGAAGGGUGGAAACAUGAGGAUCACCCAUGUGGACAUGAUAUAUUUAAG |  |  | 142 | 24.8
AAAAAAAAAGUCGAGGAUAUCCACAUGGCUACAUGAGGAUCACCCAUGUGAAGAAAAGCACAUGAGGAGAAGGCGACAAAAAAAAA |  |  | 28.1 | 13.7
UGGCUACAUGAGGAUCACCCAUGUCAGGAUAUGCCGUUGAAUUGACAUCAACGUACGGGUAGAAGGGACUGCGU | 39.5 | 38.8 |  | 
ACAUGAGGAUCACCCAUGUUUACAUGGAUUAUUAAUCUUUGAUAGGAUAUGUUAGUUAAGUAUUUACAGAAGGAUCAAUACCAA | 15.9 | 12.2 |  | 
CGUAGGAUCCAGAAGGCAUGAACAUGAGGAUCACCCAUGUCAAAAGACAUGAGGAUAUGGAUCCUACGAAAAGUGCGAAAGCAC |  |  | 19 | 5.55
CGGUACUUAGGAUAUACAUGAGGAUCACCCAUGUAGAGAAGGUGGGUGCCGUCCUGUAGUAGAAGGAAGAAUCG | 46.9 | 55.8 |  | 
UGGUACUAGGGAGGAUAUGGGAAGAUACAUGAGGAUCACCCAUGUUUAAGAAUGCCGAGAGGCAGCUAGAAGGCCCUAGUACCU |  |  | 675 | 24.7
GCCAACUCGUGAGGAUAUGGCACCUUAUUGGUGCCAGAAGGCAUGUCAAUUGACAUGAGGAUCACCCAUGUAUUAUAGUUGGCA |  |  | 563 | 88.2
AGUCGGCGAGGAUAUACAUGAGGAUCACCCAUGUGAUAGAGUGCACGCGUACGUGUAUGUAGAAGGCGCUGACA | 82 | 748 |  | 
AAGUCGGUAGAUAAUAAUGAUUACAUGAGGAUCACCCAUGUAUAGGAUAUCGUCAGGAAUACUGACGAGAAGGAUACAUCCGAC | 17.6 | 30 |  | 
AUAAAUCAUGUAGGAUAUGCGUGGCGAAGCUAUGCAGAAGGACAUGAGGAUCACCCAUGUCUGUCCGUCUGCGUACAGACGGAA | 29.3 | 274 |  | 
AAAUUCAGAGGAUAUGCGCAUAGAUAAGACUUUGUUUCUUAACAUGAGGAUCACCCAUGUAGAAGGCUGUAAAA | 19.4 | 19.8 |  | 
ACGUGUUAUACAGGAUAUGUUUAGGUACAAUCAUCCAGCUAUUAAUUUAUUACAGAAGGGUAAACAUGAGGAUCACCCAUGUCA | 26 | 15.9 |  | 
CGCACUAUACAUGAGGAUCACCCAUGUUAACUUUAGCUAUUCAGAAGGCAUAAAUAGAGAUUAAAUGAGGAUAUGAUUAGUGCG |  |  | 88.6 | 28.3
GGAAUACAUGAGGAUCACCCAUGUAAGGAUAUGCUGAUUAAUUAAUUAUAAUUAUGCAGCAGAAGGUACAAAGG | 85.9 | 104 |  | 
AAAUCGAGGUAACUCGCUAUCACACCAGAAGGGACGGAGGCACAUGAGGAUCACCCAUGUCCUAGUCAGGAUAUGGGUGAGUGG |  |  | 25.6 | 4.96
GGUAUGCAGCAGGAUAUCCAUCCGCGGUAUGGUGGAGAAGGGCUGACAUGAGGAUCACCCAUGUGCGUCCUAGG | 32.8 | 87.6 |  | 
GUGGUCAGACAUGAGGAUCACCCAUGUGGAAUAAAUAACAACUAGGAUAUAUAAUAUAGGAUAUAAUAGAAGGAGUGAUUGGUG |  |  | 141 | 188
UUGAUUAUACAAGGAUAUCAAUUGUAUACAAGUCUUACAUGAGGAUCACCCAUGUUAAAUUUUUUUGAGAAGGUGUGUUUUCAG |  |  | 32.2 | 29.5
CCGAGUGGCGUACAGGAUAUGUUGCGUGGAACAUGAGGAUCACCCAUGUAUUUGCUCCUGCAUACGCAGAAGGGUGCGUCCUGGG |  |  | 52.9 | 17.4
AGGAAACAUGAGGAUCACCCAUGUAAAAGGUGGUUAGGAUAUGCGAAAAGAAAAAGAAAAGCAGAAGGGACAAGAA |  |  | 487 | 485

Sequence | apparent Kd [1] [nM] | apparent Kd [2] [nM] | apparent Kd [3] [nM] | apparent Kd [4] [nM]
GCACUUUUAUUUGAACCGAUACGAACAUGAGGAUCACCCAUGUAGGAUAUGCUUAAAGUUGUGAUGCAGAAGGACAUUUAGUGC | 9.18 | 10.7 |  | 
AUAAUGUAAGGAUAUCAGUCGACUAGCCUCGGCUAGUCGACUGAGAAGGUACAUGAGGAUCACCCAUGUGUUCC | 140 | 766 |  | 
CAGCAAUGUAAGAAGGCUGCUCCGAUAAGGAGCAGAGGAUAUUACAUGAGGAUCACCCAUGUAUGAACCAAUAGCUGAAAUAAA | 8.78 | 94.2 |  | 
CGGUGCUGAGGAUAUACAUGAGGAUCACCCAUGUGUGCCAGCUAGCUGACUGGCACUUGUAGAAGGCAGUACUG | 12.7 | 24.2 |  | 
ACCACAGACCAGAAGGGUGAUCGGCCAUGAUACACAGGAUAUGGUCACAUGAGGAUCACCCAUGUAUGGGUUGUGUGACCCAGC |  |  | 70 | 91.7
UUAUGUUUACAAGGAUAUCAAUUAUUUAUACUUCCUACAUGAGGAUCACCCAUGUUUUUAUAUUUUGAGAAGGUGUAAUGUCGG |  |  | 38.5 | 35.4
UCCUCACAUGAGGAUCACCCAUGUCAGGAUAUAGGAGAUGGCAGAAAUCCUGCCAUCGCUAGAAGGGACUGGCA | 43.8 | 154 |  | 
UACGAAUACCCUCGUCGGCUGAAUCCAGAAGGACCACAUGAGGAUCACCCAUGUCGAAGAUAAAGGUAGGAUAUGGAGUGCCUA |  |  | 119 | 23.9
CUCUUUAGUCAGGAUAUCGUGAGGCUAAUUAUACGAGAAGGGACGACAUGAGGAUCACCCAUGUGGUCUUAGAG | 17.4 | 32.1 |  | 
GCACGGUAUGUAGGAUAUGCAUAGCAUUGCUAUGCAGAAGGACAUGAGGAUCACCCAUGUAUGUAUUCCAUACUAAUCCCGUGG | 5.38 | 5.72 |  | 
GGAUAGGACAGAGGAUAUACGUGCUAGAGAUACUAGCAAAAUUUCCUCACAUGAGGAUCACCCAUGUAGAAGGCUGCCCUAUCG | 13.8 | 374 |  | 
UGAUAACAUGUAGGAUAUGCAGCAUUGACCACUGCAGAAGGACAUGAGGAUCACCCAUGUACCGAUACUAUGGGAUCACGCAAU | 24.3 | 87.4 |  | 
GCCAGAGCAGGAUAUUCAAUAAUCCACAUGAGGAUCACCCAUGUCCAGCGAAAGCUGGAGGGAGAAGGGCUCUGGC | 94.2 | 35.1 |  | 
CCAUAUAACUGAGGAUAUACUCACCACUAACAUGUAGAAGGCAGACAUGAGGAUCACCCAUGUGAUUUCUCAAUAUUAUACAUC | 901 | 658 |  | 
UGUCGGAGCAGAGGAUAUCACAUGAGGAUCACCCAUGUAUGAACCAAUAGCUGGAAACAGCAAUGUAAGAAGGCUGCUCCGACA | 5.64 | 9.62 |  | 
GAGCUUGAUGAGAAGGGUUACAUGAGGAUCACCCAUGUCGACCUUGGCGUAACAGGAUAUCAUCGGGCUCUGUGCGUUGACACA | 27 | 121 |  | 
GUGAGCUCGUGAGGAUAUACAACACUGCUUCGGCAGUGUAUUAAGAUCACAUGAGGAUCACCCAUGUAGAAGGCACGAGCUGAU | 14.5 | 272 |  | 
ACCAUUUACUAAUUUUCUAUACAUGAGGAUCACCCAUGUUUUGAGGAUAUCAGCGUGAAACACGCUGAGAAGGCAAAACAUUCG | 142 | 387 |  | 
UUAAUUUGUCAAGGAUAUGUAAUAUAGAUUAGAAAACAUGAGGAUCACCCAUGUAUAUGGUGGGAACAGAAGGUGAAUGGUUUA | 189 | 160 |  | 
UUGAGGUCAGGAUAUGCAUGGCGGGACUUGCGUCGUGGCGUGGAGAAGGGACAUGAGGAUCACCCAUGUGGAGA | 83.5 | 81.6 |  | 
CUGGUUGUCGUAGGAUAUGUAGGAUAUUCCUACAUGAGGAUCACCCAUGUUCGCAUGGAAGAAAGACAGAAGGACGAUGACCAG |  |  | 816 | 50.2
ACAUGAGGAUCACCCAUGUUAAAUUAGGAUAUUUGACUGCACAUGAGGUUCACCCAUGUUCUACCGAAGAAGGGAUUAAUAAUU |  |  | 50 | 49.8
GAGAGCCGAGGAUAUACAUGAGGAUCACCCAUGUAAAAAAAAAAAAAAAAAAAAUCAUGUAGAAGGCGGCUUUC | 122 | 89.8 |  | 
GAUAAGCUAGGAUAUACAUAUUAUUUAAUAUCCUCAUUAAUACAUGAGGAUCACCCAUGUAGAAGGAGCAAUAG | 127 | 272 |  | 
UUGGACGUCGUAGGAUAUGUAGGAUAUUCCUACAUGAGGAUCACCCAUGUUGAAAUGGAAGAAGGACAGAAGGACGAUGUCCAU |  |  | 56.9 | 11.8
CUUCCAGUUGCAGGAUAUCGGGAGGAGAGAUUACGAGAAGGGCAACAUGAGGAUCACCCAUGUAUGUGCUUGGGACAACCUAUC | 13.2 | 38.2 |  | 
UCUGCCGCCGUGAGGAUAUGCCCAAACAAAAGCGGGCAGAAGGCACAUGAGGAUCACCCAUGUCCCGCGGUUUU | 18.5 | 37 |  | 

— the EternaBench riboswitch data
